In ChEMBL document CHEMBL5724801, “EUbOPEN Chemogenomics Library - Multiplex” (2024):
Several values for one entry are separate records, joined by “and”; a condition that tells them apart may be missing. Identical values can stand only once.

Test system: HEK-293T
Assay: Multiplex assay against HEK293T
Assay type: toxicity, cell-based
Details: human
Outline: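 Four dyes were applied at seeding to live cells: Hoechst33342, BioTracker Green Microtubule Cytoskeleton Dye, MitoTracker Red and Annexin V Alexa Fluor 680. Imaging after compound addition used a CQ1 microscope at 37°C and 5% CO2. CellPathfinder machine-learning gating then sorted cells into Hoechst high-intensity objects or normal cells, normal cells into healthy, pyknosed or fragmented nuclei, and pyknosed cells into mitotic or apoptotic, with tubulin, mitochondrial-mass and membrane-permeability phenotypes given as per cents of healthy-nucleus cells.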

[1] = 12 h, 1 µM, compound concentration 1 uM
[2] = 12 h, 10 µM, compound concentration 10 uM
[3] = 24 h, 1 µM, compound concentration 1 uM
[4] = 24 h, 10 µM, compound concentration 10 uM
[5] = 48 h, 1 µM, compound concentration 1 uM
[6] = 48 h, 10 µM, compound concentration 10 uM

## N[C@@]1(C(=O)O)CO[C@H]2[C@H](C(=O)O)[C@H]21 [LY-379268]
[1]
  Population Apoptotic (%): 40% and 42%
  Population Fragmented Nuclei (%): 6%
  Population Healthy Nuclei (%): 81% and 80%
  Population Hoechst High Intensity Objects (%): 5% and 10%
  Population Membrane Permeable-Phenotype (%): 0% and 1%
  Population Mitochondria Different-Phenotype (%): 38% and 57%
  Population Mitotic Cells (%): 60% and 57%
  Population Normal (%): 94% and 89%
  Population Pyknosed Nuclei (%): 12%
  Population Tubulin-Different-Phenotype (%): 26% and 18%
  Total Cell Count: 396 and 411
[2]
  Population Apoptotic (%): 27% and 52%
  Population Fragmented Nuclei (%): 10% and 8%
  Population Healthy Nuclei (%): 78% and 79%
  Population Hoechst High Intensity Objects (%): 8% and 7%
  Population Membrane Permeable-Phenotype (%): 0%
  Population Mitochondria Different-Phenotype (%): 33% and 51%
  Population Mitotic Cells (%): 72% and 47%
  Population Normal (%): 91% and 92%
  Population Pyknosed Nuclei (%): 10% and 12%
  Population Tubulin-Different-Phenotype (%): 31% and 18%
  Total Cell Count: 437 and 380
[3]
  Population Apoptotic (%): 30% and 29%
  Population Fragmented Nuclei (%): 8% and 7%
  Population Healthy Nuclei (%): 79% and 83%
  Population Hoechst High Intensity Objects (%): 2% and 7%
  Population Membrane Permeable-Phenotype (%): 0%
  Population Mitochondria Different-Phenotype (%): 21% and 31%
  Population Mitotic Cells (%): 70%
  Population Normal (%): 97% and 92%
  Population Pyknosed Nuclei (%): 11% and 9%
  Population Tubulin-Different-Phenotype (%): 20% and 13%
  Total Cell Count: 517 and 481
[4]
  Population Apoptotic (%): 36% and 43%
  Population Fragmented Nuclei (%): 10% and 8%
  Population Healthy Nuclei (%): 79% and 82%
  Population Hoechst High Intensity Objects (%): 6% and 8%
  Population Membrane Permeable-Phenotype (%): 0%
  Population Mitochondria Different-Phenotype (%): 24% and 39%
  Population Mitotic Cells (%): 63% and 56%
  Population Normal (%): 93% and 91%
  Population Pyknosed Nuclei (%): 9%
  Population Tubulin-Different-Phenotype (%): 15%
  Total Cell Count: 551 and 470
[5]
  Population Apoptotic (%): 26% and 33%
  Population Fragmented Nuclei (%): 13% and 10%
  Population Healthy Nuclei (%): 79% and 81%
  Population Hoechst High Intensity Objects (%): 3% and 7%
  Population Membrane Permeable-Phenotype (%): 1% and 0%
  Population Mitochondria Different-Phenotype (%): 15% and 22%
  Population Mitotic Cells (%): 73% and 66%
  Population Normal (%): 97% and 92%
  Population Pyknosed Nuclei (%): 6% and 7%
  Population Tubulin-Different-Phenotype (%): 9% and 14%
  Total Cell Count: 866 and 611
[6]
  Population Apoptotic (%): 24% and 25%
  Population Fragmented Nuclei (%): 16% and 11%
  Population Healthy Nuclei (%): 75% and 80%
  Population Hoechst High Intensity Objects (%): 4%
  Population Membrane Permeable-Phenotype (%): 1% and 0%
  Population Mitochondria Different-Phenotype (%): 18% and 19%
  Population Mitotic Cells (%): 75%
  Population Normal (%): 95%
  Population Pyknosed Nuclei (%): 7%
  Population Tubulin-Different-Phenotype (%): 10% and 9%
  Total Cell Count: 781 and 689
